{"source": "ChEMBL document CHEMBL1153955", "about": "“Indolylarylsulfones bearing natural and unnatural amino acids. Discovery of potent inhibitors of HIV-1 non-nucleoside wild type and resistant mutant strains reverse transcriptase and coxsackie B4 virus” (J Med Chem, 2009)", "key": {"[1]": {"system": "Respiratory syncytial virus", "assay": "Antiviral activity against RSV Long in human HeLa cells assessed as protection against virus-induced cytopathicity", "format": "functional, organism-based", "procedure,_shortened": "(§1)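 Confluent cell monolayers inoculated with 100 CCID₅₀ virus. After 1-2 h adsorption, residual virus removed and cultures incubated with varying compound concentrations. Cytopathicity scored once it reached completion in untreated infected controls. EC₅₀ = dose reducing virus-induced cytopathogenicity by 50%.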"}, "[2]": {"system": "Vesicular stomatitis virus", "assay": "Antiviral activity against VSV in human HeLa cells assessed as protection against virus-induced cytopathicity", "format": "functional, organism-based"}, "[3]": {"assay": "Cytotoxicity against human HeLa cells assessed as drug level causing microscopically detectable alteration of normal cell morphology after 3 days", "format": "cell-based", "procedure,_shortened": "(§2)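 Serial compound dilutions added to confluent HeLa or Vero monolayers. MCC = minimum concentration causing microscopically detectable alteration of cell morphology after 3 days of incubation.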"}, "[4]": {"assay": "Cytotoxicity against african green monkey Vero cells assessed as drug level causing microscopically detectable alteration of normal cell morphology after 3 days", "format": "cell-based", "conditions": "chlorocebus sabaeus", "procedure,_shortened": "as §2"}, "Coxsackievirus B4 [5]": {"system": "Coxsackievirus B4", "assay": "Antiviral activity against Coxsackievirus B4 in human HeLa cells assessed as protection against virus-induced cytopathicity", "format": "functional, organism-based", "conditions": "Enterovirus B", "procedure,_shortened": "as §1"}, "Coxsackievirus B4 [6]": {"system": "Coxsackievirus B4", "assay": "Antiviral activity against Coxsackievirus B4 in african green monkey Vero cells assessed as protection against virus-induced cytopathicity", "format": "functional, organism-based", "conditions": "Enterovirus B", "procedure,_shortened": "as §1"}, "Human respirovirus 3": {"system": "Human respirovirus 3", "assay": "Antiviral activity against Parainfluenza virus type 3 in african green monkey Vero cells assessed as protection against virus-induced cytopathicity", "format": "functional, organism-based", "conditions": "Human respirovirus 3, Vero", "procedure,_shortened": "as §1"}, "[7]": {"system": "Mammalian orthoreovirus 1", "assay": "Antiviral activity against Reovirus 1 in african green monkey Vero cells assessed as protection against virus-induced cytopathicity", "format": "functional, organism-based", "conditions": "Mammalian orthoreovirus 1, Vero", "procedure,_shortened": "as §1"}, "Sindbis virus": {"system": "Sindbis virus", "assay": "Antiviral activity against Sindbis virus in african green monkey Vero cells assessed as protection against virus-induced cytopathicity", "format": "functional, organism-based", "procedure,_shortened": "as §1"}, "Punta Toro virus": {"system": "Punta Toro virus", "assay": "Antiviral activity against Punta Toro virus in african green monkey Vero cells assessed as protection against virus-induced cytopathicity", "format": "functional, organism-based", "procedure,_shortened": "as §1"}, "[8]": {"biological_target": "Human immunodeficiency virus type 1 reverse transcriptase (Human immunodeficiency virus 1, UniProt Q72547)", "assay": "Inhibition of HIV1 reverse transcriptase p66/p51", "conditions": "read-out: IC50"}, "[9]": {"biological_target": "Human immunodeficiency virus type 1 reverse transcriptase (Human immunodeficiency virus 1, UniProt Q72547, K103N)", "assay": "Inhibition of HIV1 reverse transcriptase p66/p51 K103N mutant", "conditions": "read-out: IC50", "procedure,_shortened": "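Substrate was 0.5 µg poly(rA)/oligo(dT) 10:1 (0.3 µM 3′-OH ends) with 10 µM [³H]dTTP, at 37 °C. Acid-precipitable radioactivity was counted on GF/C filters after TCA washes.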"}, "[10]": {"assay": "Cytotoxicity against MDCK cells assessed as drug level causing microscopically detectable alteration of normal cell morphology", "format": "cell-based, Canis lupus familiaris", "conditions": "dog"}, "[11]": {"assay": "Cytotoxicity against MDCK cells by MTS assay", "format": "cell-based, Canis lupus familiaris", "conditions": "dog"}, "Influenza A virus [12]": {"system": "Influenza A virus", "assay": "Antiviral activity against influenza H1N1 virus in MDCK cells assessed as reduction of virus-induced cytopathicity by visual cytopathic effect scoring method", "format": "functional, organism-based"}, "Influenza A virus [13]": {"system": "Influenza A virus", "assay": "Antiviral activity against influenza H1N1 virus in MDCK cells assessed as reduction of virus-induced cytopathicity by MTS method", "format": "functional, organism-based", "conditions": "Influenza A virus, H1N1, MDCK"}, "Influenza A virus H3N2 [14]": {"system": "Influenza A virus H3N2", "assay": "Antiviral activity against influenza H3N2 virus in MDCK cells assessed as reduction of virus-induced cytopathicity by visual cytopathic effect scoring method", "format": "functional, organism-based"}, "Influenza A virus H3N2 [15]": {"system": "Influenza A virus H3N2", "assay": "Antiviral activity against influenza H3N2 virus in MDCK cells assessed as reduction of virus-induced cytopathicity by MTS method", "format": "functional, organism-based"}, "Influenza B virus [16]": {"system": "Influenza B virus", "assay": "Antiviral activity against influenza B virus in MDCK cells assessed as reduction of virus-induced cytopathicity by visual cytopathic effect scoring method", "format": "functional, organism-based"}, "Influenza B virus [17]": {"system": "Influenza B virus", "assay": "Antiviral activity against influenza B virus in MDCK cells assessed as reduction of virus-induced cytopathicity by MTS method", "format": "functional, organism-based"}}, "data": [{"smiles": "Nc1ncnc2c1ncn2C[C@H](O)CO", "note": "[(S)-DHPA]", "values": [{"measurement": "EC50", "setting": "[1]", "value": "> 250", "unit": "µM"}, {"measurement": "EC50", "setting": "[2]", "value": "> 250", "unit": "µM"}, {"measurement": "MCC at 72 h", "setting": "[3]", "value": "> 250", "unit": "µM"}, {"measurement": "MCC at 72 h", "setting": "[4]", "value": "> 250", "unit": "µM"}, {"measurement": "EC50", "setting": "Coxsackievirus B4 [5]", "value": "> 250", "unit": "µM"}, {"measurement": "EC50", "setting": "Coxsackievirus B4 [6]", "value": "> 250", "unit": "µM"}, {"measurement": "EC50", "setting": "Human respirovirus 3", "value": "> 250", "unit": "µM"}, {"measurement": "EC50", "setting": "[7]", "value": "> 250", "unit": "µM"}, {"measurement": "EC50", "setting": "Sindbis virus", "value": "> 250", "unit": "µM"}, {"measurement": "EC50", "setting": "Punta Toro virus", "value": "> 250", "unit": "µM"}]}, {"smiles": "Cc1cc(C)cc(S(=O)(=O)c2c(C(=O)N[C@H](C)C(N)=O)[nH]c3ccc(Cl)cc23)c1", "values": [{"measurement": "IC50", "setting": "[8]", "value": 0.017, "unit": "µM"}, {"measurement": "IC50", "setting": "[9]", "value": 0.253, "unit": "µM"}]}, {"smiles": "NC12CC3CC(CC(C3)C1)C2", "note": "[AMANTADINE]", "values": [{"measurement": "MCC", "setting": "[10]", "value": "> 100", "unit": "µM"}, {"measurement": "CC50", "setting": "[11]", "value": "> 100", "unit": "µM"}, {"measurement": "EC50", "setting": "Influenza A virus [12]", "value": "> 100", "unit": "µM"}, {"measurement": "EC50", "setting": "Influenza A virus [13]", "value": "> 100", "unit": "µM"}, {"measurement": "EC50", "setting": "Influenza A virus H3N2 [14]", "value": 100, "unit": "µM"}, {"measurement": "EC50", "setting": "Influenza A virus H3N2 [15]", "value": 75.3, "unit": "µM"}, {"measurement": "EC50", "setting": "Influenza B virus [16]", "value": "> 100", "unit": "µM"}, {"measurement": "EC50", "setting": "Influenza B virus [17]", "value": "> 100", "unit": "µM"}]}, {"smiles": "Cc1cc(C)cc(S(=O)(=O)c2c(C(=O)N[C@@H](C)C(N)=O)[nH]c3ccc(Br)cc23)c1", "values": [{"measurement": "IC50", "setting": "[8]", "value": 0.013, "unit": "µM"}, {"measurement": "IC50", "setting": "[9]", "value": 1.5, "unit": "µM"}]}]}
